# Bioassay records (PubChem BioAssay)
# Compounds with a hit are over-represented: about 3.7% of the library has one in this group of screens.
# KCNK9 block: human KCNK9 channel inhibition. Q9NPC2. HEK293 KCNK9, FluxOR thallium flux fluorescence; hits give low values. B-score at 10 µM. 1.2% of 310,000 active;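 active means ratio B-score over 3 SD below the library mean, with starting fluorescence within 5 SD of its mean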;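 further: negative B-score means less thallium flux so channel inhibition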
# Kir21 block: Kir2.1 (mouse) channel inhibition. HEK293-Kir2.1, FluxOR thallium flux fluorescence; hits give low values. B-score at 10 µM. 0.85% of 310,000 active;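 active means fluorescence ratio B-score at or below minus 3 SD of library scores, with starting-brightness B-score within 2 SD, cut at about -4.2 in these data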;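 further: channel flux triggered by added potassium and thallium sulfate stimulus; B-score of peak minus minimum fluorescence over baseline after thallium stimulus; more negative B-score means stronger Kir2.1 block with less thallium influx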
# KCNQ1 act: potentiators or activators of human KCNQ1 potassium channel | B-score at 10 µM | AID 2648 | 0.35% of 310,000 active | CHO-K1 KCNQ1, thallium flux FluxOR fluorescence; hits give high values | P51787;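 active means fluorescence ratio B-score, a plate-corrected score, at least three library SD, with initial intensity B-score within 5 SD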
#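 System: Stable KCNQ1 CHO-K1 line | Incubation: 90 min dye loading and 20 min compound exposure, both at room temperature | Measure: Ratio B score | Medium: Assay buffer for compound exposure, DMSO matched across wells | Compound dosing: Single-concentration screen | Probe or stimulus: K+/Tl+ depolarizing stimulus | Measured by: Kinetic FluxOR fluorescence, 10 s baseline plus 110 s post-stimulus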
# KCNQ1 inh: inhibitors of human KCNQ1 potassium channel | 1.3% of 310,000 active | B-score at 10 µM | P51787 | CHO-K1 KCNQ1, FluxOR thallium flux fluorescence; hits give high values;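 active means compounds whose thallium flux B-score, printed positive for inhibition, exceeds three library SD while starting fluorescence stays within three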;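 further: channel opened by potassium depolarization with thallium stimulus after 20 min compound exposure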
# KCNK3 block: human KCNK3 channel inhibition, primary screen | B-score at 10 µM | 0.84% of 340,000 active | CHO-KCNK3 thallium flux, FluxOR fluorescence; hits give low values;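 active means B-score under library mean minus 4 SD, starting fluorescence ratio at most library mean plus 5 SD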;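 further: more negative B-score means stronger inhibition of thallium flux through KCNK3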
# Target sequence (O14649 whole entry, looked up): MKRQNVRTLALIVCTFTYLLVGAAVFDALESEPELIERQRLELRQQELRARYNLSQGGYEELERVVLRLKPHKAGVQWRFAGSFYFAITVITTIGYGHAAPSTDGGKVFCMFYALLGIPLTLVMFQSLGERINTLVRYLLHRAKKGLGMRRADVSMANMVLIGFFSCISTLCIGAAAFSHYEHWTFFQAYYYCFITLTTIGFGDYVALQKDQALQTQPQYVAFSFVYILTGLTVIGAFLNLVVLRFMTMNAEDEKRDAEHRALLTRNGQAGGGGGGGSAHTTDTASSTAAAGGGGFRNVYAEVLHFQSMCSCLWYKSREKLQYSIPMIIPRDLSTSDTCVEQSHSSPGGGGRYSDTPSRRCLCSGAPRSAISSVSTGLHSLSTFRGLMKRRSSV
# hERG protect: hERG (human) protection from proarrhythmic block. Q12809. CHO-hERG, FluxOR thallium flux, dofetilide IC70 present. activation (rescue from dofetilide block), less the hit threshold, % at 10 µM. 0.51% of 310,000 active;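 active means activation above the mean of controls blocked by dofetilide plus 5 SD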;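 further: thallium influx through hERG after potassium depolarization seen as dye fluorescence rise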
# A number is an active result; – = inactive; · = no result given.
SMILES,KCNK9 block,Kir21 block,KCNQ1 act,KCNQ1 inh,KCNK3 block,hERG protect
COc1ccc(CNc2oc(-c3cccc4ccccc34)nc2C#N)cc1,-7.3,–,–,–,–,–
Cc1sc2ncnc(SCC(=O)NC(=O)c3cccn3C)c2c1C,–,–,11,–,–,–
CC(=O)Nc1c(Cl)c2c(c(Cl)c1Br)-c1ccc(Cl)cc1C2,·,·,·,·,–,·
CC(=O)O[C@H]1[C@H](O)[C@H](Oc2c(O)c(C)c3c4c2[C@@H](C)CC[C@@H]4[C@@H](C)C[C@H]3C=C(C)C)O[C@@H](C)[C@H]1O,·,·,·,·,–,·
O=S(=O)(C/C(=C/CO)S(=O)(=O)c1ccccc1)c1ccccc1,–,–,–,6,–,–
Cc1ccc(C)n1-c1ccc(C(=O)Nc2ccccc2F)cc1,–,–,–,–,–,–
Clc1ccc(Nc2ccc(NCc3ccccc3)nn2)cc1,–,-5.5,–,–,–,–
CCOC(=O)Cc1csc(NC(=S)NC(=O)c2ccccc2C)n1,–,–,16,–,–,–
Cc1ccc(C(=O)NCc2ccccn2)cc1S(=O)(=O)N1CCOCC1,·,·,·,·,–,·
COc1ccc(C(=O)Nc2ccc(CN3CCOCC3)cc2)cc1Br,–,-5.3,–,–,–,–
NC(=O)c1ccc(SCC(=O)OCC(=O)NCc2cccs2)c([N+](=O)[O-])c1,·,·,·,·,–,·
Clc1ccc(N2CCN(Cc3ccco3)CC2)cc1,–,–,–,–,–,–
COc1ccc(Cl)cc1S(=O)(=O)NCc1ccncc1,–,–,–,–,–,–
COCCNC(=O)/C(C#N)=C/c1cccs1,–,–,–,–,–,–
COc1ccccc1-n1c(SCC(=O)NC2CCS(=O)(=O)C2)nc2cc([N+](=O)[O-])ccc21 (stereo unspecified),–,–,–,–,–,–
N#C/C(=C\c1ccc(-c2ccc([N+](=O)[O-])cc2)o1)C(=O)Nc1nc(-c2cccs2)cs1,–,–,–,–,–,–
CCOC(=O)C1=C(C)N=c2s/c(=C\c3ccc(OCC(=O)O)cc3)c(=O)n2C1c1ccc(Cl)cc1 (stereo unspecified),–,–,–,7,–,–
CC(Oc1ccc(Cl)cc1Cl)C(=O)NCCC1=CCCCC1 (stereo unspecified),–,-7,–,–,–,–
COc1ccc(CN2C(=O)c3ccccc3C2=O)cc1C(=O)N(C)CC(=O)Nc1ccc(F)cc1,·,·,·,·,–,·
O=C(CNC(=O)c1ccc(Br)o1)NNC(=O)c1ccc(Br)cc1,·,·,·,·,–,·
Cc1c(C(=O)N(C)C2CCCCC2)sc2ncnc(N3CCN(c4ccccc4F)CC3)c12,–,–,–,–,–,–
COc1ccc(CNC(=O)c2csc(Cc3ccc(OC)cc3)n2)cc1,–,-11,–,–,–,–
Brc1cccc(CNCC2CCCO2)c1 (stereo unspecified),–,–,–,–,–,–
COc1ccc(C(=O)Nn2cnc3scc(-c4cccs4)c3c2=O)c(O)c1,–,–,–,–,-11,–
COc1cccc(NC(=S)N(CCCN2CCCC2)Cc2cccn2Cc2ccc(Cl)cc2)c1,–,-8.5,–,–,–,–
SMILES,KCNK9 block,Kir21 block,KCNQ1 act,KCNQ1 inh,KCNK3 block,hERG protect
O=C(Nc1cccc(Cl)c1)Nc1nc(-c2ccc(Cl)cc2)cs1,–,–,–,8,–,–
CC(=O)N1CCN(C(=O)COc2ccccc2C(=O)Nc2ccccc2)CC1,–,–,–,–,–,–
Cc1cc(Br)ccc1NC(=O)CNC(=O)Cn1ncc(Cl)c(Cl)c1=O,–,–,–,–,–,4.7
CCOC(=O)c1ccc(N=c2sc(C(=O)OC)cc(=O)n2-c2ccc(C(=O)OCC)cc2)cc1,–,–,–,6,–,–
COC(=O)c1ccc(Oc2nc(Nc3ccc(C)c(C)c3)nc(N(C)C)n2)cc1,–,–,–,6,–,–
COC(=O)CSc1nc2c(c(-c3ccco3)c1C#N)CCCC2,–,–,–,–,–,–
COc1ccccc1CNC(=O)COC(=O)c1ncc(Cl)c(Cl)c1Cl,–,–,–,–,–,–
Cc1ccsc1C(=O)OCC(=O)c1cc(C)n(C)c1C,·,·,·,·,–,·
O=C1S/C(=C\c2ccc(O)c([N+](=O)[O-])c2)C(=O)N1Cc1cccc([N+](=O)[O-])c1,–,–,–,11,–,–
CCCOc1cc(C)c(S(=O)(=O)NC2CC(C)(C)NC(C)(C)C2)cc1C,–,–,–,–,–,–
Cc1ccc(C(=O)Oc2ccc([N+](=O)[O-])cc2)cc1S(=O)(=O)N1CCCCCC1,-8.1,–,–,–,–,–
CCOc1cc(C)c(Cl)cc1S(=O)(=O)N1CCCC1,–,-5.5,–,–,–,–
NC(N)=N/N=C/c1ccc(OS(=O)(=O)c2ccccc2)cc1,–,-10,–,–,–,–
c1ccc(CN(Cc2cccs2)C(c2cccs2)c2nnnn2C2CCCC2)cc1 (stereo unspecified),-7.54,–,–,–,–,–
O=C(Cn1cnc2ccccc21)OCC(=O)N1CCCCC1,·,·,·,·,–,·
CC(=O)Nc1ccc(NC(=O)C(C)Oc2ccc(Cl)cc2Cl)cc1 (stereo unspecified),–,–,–,–,–,–
O=C(c1ccc(S(=O)(=O)N2CCCC2)cc1)N1CCN(c2ccccc2)CC1,–,–,–,–,–,–
CC(=Nc1cccc(C)c1)c1sc2ccccc2c1O,-6.98,–,–,–,–,–
N#Cc1c[nH]n2c(=O)c3c(nc12)CCCC3,–,–,–,–,·,5.4
COc1ccccc1NS(=O)(=O)c1cc(Cl)ccc1OC,–,-4.8,–,–,–,–
N#C/C(=C\c1ccc(-c2ccccc2[N+](=O)[O-])o1)C(=O)Nc1nc(-c2cccs2)cs1,–,–,–,–,–,12
COc1ccc(C(C)NC(=O)Cc2cccs2)cc1OC (stereo unspecified),–,–,–,–,–,–
CCN(CCn1cccn1)C(=O)C1CCC(=O)N(CC2CCCCC2)C1 (stereo unspecified),–,–,–,–,–,–
C=CC[n+]1ccc(/C=C2\C=Cc3cc(C)ccc3N2CC)c2ccccc21,·,·,·,·,-15,·
Cc1ncc(S(=O)(=O)c2ccc(Cl)cc2)c(-c2ccccc2)n1,–,-4.8,–,–,–,–
CCCCOc1ccc(/C=N/NC(=O)c2nnn(-c3nonc3N)c2C)cc1,–,–,–,–,–,–
CCOC(=O)c1c(NC(=O)C2c3ccccc3Oc3ccccc32)sc(C(C)=O)c1C,-7.4,–,–,–,–,–
Cc1ccc(-n2cccn2)c(CN2CCC(CO)(CCc3ccccc3)CC2)c1,–,–,–,–,–,–
O=C(c1ccc2c(c1)OCO2)C1CCCN(Cc2ccc(OC(F)F)cc2)C1 (stereo unspecified),–,-10,–,–,–,–
CC(=C/c1ccccc1)/C=N/NC(=O)c1nnn(-c2nonc2N)c1CN1CCC(C)CC1,–,–,–,–,–,–
